Test results reported in ChEMBL document CHEMBL1129487, “In vivo biodistribution, pharmacokinetic parameters, and brain uptake of 5-halo-y-methoxy(or ethoxy)-5,6-dihydro-3'-azido-3'-deoxythymidine diastereomers as potential prodrugs of 3'-azido-3'-deoxythymidine” (J Med Chem, 1996).

What was measured:
Mus musculus [1] = experiment: Pharmacokinetic parameter AUC for the compound after intravenous administration into BALB/c Mice in plasma samples.; type: ADME, organism-based; design: concentration or dose not given beside the values; conditions: in vivo
Method in brief: (§1)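 Tail-vein injection in Balb/c mice at 144 µmol/kg, dissolved in 10% DMSO/water. Three mice per time point were killed by CO2, and blood was taken by cardiac puncture. With FIAU as internal standard, supernatant was Sep-Pak extracted. AZT was quantified by C18 HPLC (water:methanol 7:3, 265 nm; detection limit about 0.5 µg/mL). AUC covers 0 to last sample; t1/2 is from a one-compartment model.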

[2] = Partition coefficient for 1-octanol/water was evaluated; type: physicochemical
[3] = Half-life for the compound after intravenous administration into BALB/c Mice in plasma samples.; type: ADME, organism-based; conditions: mouse; method in brief: as §1
Mus musculus [4] = organism: Mus musculus; experiment: Thymidine Influx Inhibition constant for the compound in fresh Murine Erythrocytes; type: functional
Method in brief: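 Erythrocytes from B6D2F1 mice, 10% hematocrit in HEPES-buffered saline, were given [methyl-3H]-thymidine (0.1–1.0 mM, four levels) with or without test compound (0.1–2.5 mM, four levels). Zero-trans influx ran 3 s and was stopped with 10 µM NBMPR (final). Cells were perchloric acid extracted and counted, with the zero-time blank subtracted. Ki came from a Dixon plot (1/v vs i), in duplicate.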

Mus musculus [5] = organism: Mus musculus; experiment: Percentage of radioactivity in P1 subregion in mouse brain that contains nuclei and cell debris, after Jugular Vein Injection; type: ADME, organism-based; conditions: in vivo, iv
Method in brief: (§2)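 Brains were pooled from five mice, with cerebella removed, in 0.32 M sucrose. Homogenate was centrifuged at 0-4 °C: P1 at 1000g 10 min, P2 at 10000g 30 min, P3 at 100000g 1 h, S3 supernatant. Protein was by Lowry. Pellets were Protosol-solubilized at 55 °C, then counted by combustion/scintillation.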

Mus musculus [6] = organism: Mus musculus; experiment: Percentage of radioactivity in P2 subregion in mouse brain that contains myelin fragments, synaptosomes (pinched-nerve endings), and mitochondria after Jugular Vein Injection; type: ADME, organism-based; conditions: in vivo, iv; method in brief: as §2
Mus musculus [7] = organism: Mus musculus; experiment: Percentage of radioactivity in P3 subregion in mouse brain that contains microsomal fraction after Jugular Vein Injection; type: ADME, organism-based; conditions: in vivo, iv; method in brief: as §2
Mus musculus [8] = organism: Mus musculus; experiment: Percentage of radioactivity in S3 which is the soluble fraction in mouse brain after Jugular Vein Injection; type: ADME, organism-based; conditions: in vivo, iv; method in brief: as §2
Mus musculus [9] = organism: Mus musculus; experiment: Percentage of total protein recovered in P1 subregion in mouse brain that contains nuclei and cell debris, after Jugular Vein Injection; type: ADME, organism-based; conditions: in vivo, iv; method in brief: as §2
Mus musculus [10] = organism: Mus musculus; experiment: Percentage of total protein recovered in P2 subregion in mouse brain that contains myelin fragments, synaptosomes (pinched-nerve endings), and mitochondria after Jugular Vein Injection; type: ADME, organism-based; conditions: in vivo, iv; method in brief: as §2
Mus musculus [11] = organism: Mus musculus; experiment: Percentage of total protein recovered in P3 subregion in mouse brain that contains microsomal fraction after Jugular Vein Injection; type: ADME, organism-based; conditions: iv; method in brief: as §2
Mus musculus [12] = organism: Mus musculus; experiment: Distribution of analyte (pmol/mg) in mouse brain regions after Jugular Vein Injection into cerebellum; type: ADME, organism-based; conditions: in vivo, iv
Mus musculus [13] = organism: Mus musculus; experiment: Distribution of analyte (pmol/mg) in mouse brain regions after Jugular Vein Injection into cortex; type: ADME, organism-based; conditions: in vivo, iv
Mus musculus [14] = organism: Mus musculus; experiment: Distribution of analyte (pmol/mg) in mouse brain regions after Jugular Vein Injection into hypothalamus; type: ADME, organism-based; conditions: in vivo, iv
Mus musculus [15] = organism: Mus musculus; experiment: Distribution of analyte (pmol/mg) in mouse brain regions after Jugular Vein Injection into pons and medulla; type: ADME, organism-based; conditions: in vivo, iv
Mus musculus [16] = organism: Mus musculus; experiment: Distribution of analyte (pmol/mg) in mouse brain regions after Jugular Vein Injection into rest of the brain; type: ADME, organism-based; conditions: in vivo, iv
Mus musculus [17] = organism: Mus musculus; experiment: Distribution of analyte (pmol/mg) in mouse brain regions after Jugular Vein Injection into striatum; type: ADME, organism-based; conditions: in vivo, iv
Mus musculus [18] = organism: Mus musculus; experiment: Quantity of anylate in P1 subregion in mouse brain that contains nuclei and cell debris, after Jugular Vein Injection; type: functional; method in brief: as §2
Mus musculus [19] = organism: Mus musculus; experiment: Quantity of anylate in P2 subregion in mouse brain that contains myelin fragments, synaptosomes (pinched-nerve endings), and mitochondria after Jugular Vein Injection; type: functional, organism-based; method in brief: as §2
Mus musculus [20] = organism: Mus musculus; experiment: Quantity of anylate in P3 subregion in mouse brain that contains microsomal fraction after Jugular Vein Injection; type: functional, organism-based; method in brief: as §2
Mus musculus [21] = organism: Mus musculus; experiment: Quantity of anylate in S3 which is the soluble fraction in mouse brain after Jugular Vein Injection; type: functional; method in brief: as §2
Mus musculus [22] = organism: Mus musculus; experiment: Distribution of analyte (pmol/mg) in mouse brain regions after Jugular Vein Injection into hippocampus; type: ADME, organism-based; conditions: in vivo, iv
Mus musculus [23] = organism: Mus musculus; experiment: Percentage of total protein recovered in S3 which is the soluble fraction in mouse brain after Jugular Vein Injection; conditions: in vivo, iv
[24] = Concentration in mouse blood 90 min post injection at a dose 240 mocromol/kg; type: ADME; conditions: whole blood
Method in brief: (§3)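 Balb/c mice given 240 µmol/kg iv of the test diastereomer (10% DMSO/water vehicle, tail vein). Blood was drawn by cardiac puncture into heparinized syringe at 15, 20, 60 and 90 min. FIAU was added as internal standard, and the sample was extracted by Sep-Pak. AZT and parent were measured by C18 HPLC (water:methanol 7:3, UV 265 nm). Values are the average of two experiments.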

[25] = Concentration in mouse blood 15 min post injection at a dose 240 mocromol/kg; type: ADME, organism-based; conditions: whole blood; method in brief: as §3
[26] = Concentration in mouse blood 20 min post injection at a dose 240 mocromol/kg; type: ADME, organism-based; conditions: whole blood; method in brief: as §3
[27] = Concentration in mouse blood 60 min post injection at a dose 240 mocromol/kg; type: ADME, organism-based; conditions: whole blood; method in brief: as §3

CO[C@@H]1N(C2CC(N=[N+]=[N-])C(CO)O2)C(=O)NC(=O)[C@@]1(C)I (stereo not given in full)
AUC (Mus musculus [1]): 9820 ng·h/mL | Partition coefficient [2]: 18.8 | half-life [3]: 149 min | Ki (Mus musculus [4]): 200 µM

CO[C@H]1N(C2CC(N=[N+]=[N-])C(CO)O2)C(=O)NC(=O)[C@@]1(C)Cl (stereo not given in full)
Partition coefficient [2]: 3.3 | Ki (Mus musculus [4]): > 1500 µM

O=c1ccn([C@H]2C[C@H](O)[C@@H](CO)O2)c(=O)[nH]1 [DEOXYURIDINE]
Ki (Mus musculus [4]): 125 µM

CO[C@H]1N(C2CC(N=[N+]=[N-])C(CO)O2)C(=O)NC(=O)[C@]1(C)Br (stereo not given in full)
Distribution (Mus musculus [5]): 4.6% | Distribution (Mus musculus [6]): 5.6% | Distribution (Mus musculus [7]): 1.4% | Distribution (Mus musculus [8]): 88.4% | Distribution (Mus musculus [9]): 13.3% | Distribution (Mus musculus [10]): 53.1% | Distribution (Mus musculus [11]): 8.7% | AUC (Mus musculus [1]): 6740 ng·h/mL | Distribution (Mus musculus [12]): 0.72 pmol/mg | Distribution (Mus musculus [13]): 0.71 pmol/mg | Distribution (Mus musculus [14]): 1.32 pmol/mg | Distribution (Mus musculus [15]): 0.66 pmol/mg | Distribution (Mus musculus [16]): 0.71 pmol/mg | Distribution (Mus musculus [17]): 0.88 pmol/mg | Partition coefficient [2]: 13.2 | half-life [3]: 41.8 min | Quantity (Mus musculus [18]): 2.08 pmol/mg | Quantity (Mus musculus [19]): 0.65 pmol/mg | Quantity (Mus musculus [20]): 0.98 pmol/mg | Quantity (Mus musculus [21]): 21.8 pmol/mg | Ki (Mus musculus [4]): 450 µM | Distribution (Mus musculus [22]): 0.71 pmol/mg | Distribution (Mus musculus [23]): 24.9%

CO[C@@H]1N(C2CC(N=[N+]=[N-])C(CO)O2)C(=O)NC(=O)[C@@]1(C)Br (stereo not given in full)
AUC (Mus musculus [1]): 13500 ng·h/mL | Partition coefficient [2]: 16.7 | half-life [3]: 31.1 min | Ki (Mus musculus [4]): 500 µM

CO[C@H]1N(C2CC(N=[N+]=[N-])C(CO)O2)C(=O)NC(=O)[C@]1(C)I (stereo not given in full)
AUC (Mus musculus [1]): 12500 ng·h/mL | Partition coefficient [2]: 10.6 | half-life [3]: 33.6 min | Ki (Mus musculus [4]): 350 µM

Cc1cn([C@H]2C[C@H](N=[N+]=[N-])[C@@H](CO)O2)c(=O)[nH]c1=O [ZIDOVUDINE]
AUC (Mus musculus [1]): 11800 ng·h/mL | Partition coefficient [2]: 1.3 | half-life [3]: 23.5 min | concentration at […] [24]: < 1000 ng/mL | concentration at 0.25 h [25]: 2500 ng/mL | Ki (Mus musculus [4]): 1330 µM | concentration at 20 min [26]: 2500 ng/mL

CO[C@H]1N(C2CC(N=[N+]=[N-])C(CO)O2)C(=O)NC(=O)[C@]1(C)Cl (stereo not given in full)
Partition coefficient [2]: 7.6 | concentration at […] [24]: 1100 ng/mL | concentration at 0.25 h [25]: 28800 ng/mL | concentration at 1 h [27]: 16300 ng/mL | Ki (Mus musculus [4]): 360 µM | concentration at 20 min [26]: 12500 ng/mL

CCO[C@H]1N(C2CC(N=[N+]=[N-])C(CO)O2)C(=O)NC(=O)[C@]1(C)Br (stereo not given in full)
Distribution (Mus musculus [5]): 5.2% | Distribution (Mus musculus [6]): 7.7% | Distribution (Mus musculus [7]): 2.4% | Distribution (Mus musculus [8]): 84.7% | Distribution (Mus musculus [9]): 11.9% | Distribution (Mus musculus [10]): 43% | Distribution (Mus musculus [11]): 17.6% | Distribution (Mus musculus [12]): 0.66 pmol/mg | Distribution (Mus musculus [13]): 0.66 pmol/mg | Distribution (Mus musculus [14]): 1.1 pmol/mg | Distribution (Mus musculus [15]): 0.62 pmol/mg | Distribution (Mus musculus [16]): 0.83 pmol/mg | Distribution (Mus musculus [17]): 0.85 pmol/mg | Quantity (Mus musculus [18]): 3.96 pmol/mg | Quantity (Mus musculus [19]): 1.62 pmol/mg | Quantity (Mus musculus [20]): 1.21 pmol/mg | Quantity (Mus musculus [21]): 27.8 pmol/mg | Distribution (Mus musculus [22]): 1.1 pmol/mg | Distribution (Mus musculus [23]): 27.5%
